Only a selection was taken, and hits are over-represented in it overall.
H69AR inhibit: growth inhibitors of human H69AR lung tumor cells | H69AR lung tumor viability, ATP luminescence, 72 h; stronger effect = lower value | viability, % at 10 µM | 6% of 85,000 active;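 active = viability at or below 40%; inactive = viability above 40%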;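 also: multidrug resistant small cell line overexpressing MRP-1 efflux transporter; 100% = mean luminescence of untreated control wells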
Calb biofilm kill: kills Candida albicans biofilms. 0.14% of 85,000 active. AID 834. inhibition, % at 6 µM. C. albicans biofilm + clotrimazole, Alamar Blue;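 active = inhibition above 20%; inactive = inhibition below 20%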;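 also: preformed 24 hr biofilms exposed to compound for 48 hr; 0% = biofilm without compound and 100% = blank killed by clotrimazole plus chlorhexidine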
HCT116 PTEN-null: PTEN-deleted cell growth suppression; HCT116 PTEN-null viability, CellTiter-Glo, 60 h; stronger effect = lower value; viability, % at 10 µM; 1.2% of 140,000 active; AID 827;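 active = viability at or below a set limit, 4 SD under the median of all tested compounds, cut at about 3.7% in these data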;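 also: PTEN knockout HCT116 line with beta catenin targeted HCT116 as companion control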
HUVEC prolif 384: blocks proliferation of human endothelial cells; HUVEC proliferation, CellTiter-Glo luminescence, 72 h; stronger effect = lower value; viability, % at 10 µM (by protocol); 1.1% of 86,000 active; AID 648;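 active = viability at or below 30%; inactive = viability above 30%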;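 also: 100% = median luminescence of DMSO-only cell control wells on each plate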
Lung fibro prol: blocks proliferation of human lung fibroblasts; LL 47 human lung fibroblast viability, ATP luminescence; stronger effect = lower value; viability, % at 10 µM; 1.1% of 85,000 active; AID 719;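 active = viability at or below 50% in the single dose screen; inactive = viability above 50%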;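 also: compound exposure lasted 72 h before the ATP readout; 100% = median luminescence of untreated cell-only wells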
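Test system: LL 47 human lung fibroblasts / Quantity: 1,150 cells in each well / Medium: IMEM growth medium with 15% fetal bovine serum / Incubation: 72 h compound exposure at 37 °C after overnight plating / Detection: CellTiter-Glo luminescence measuring cellular ATP / Read-out: % viability versus median cells-only luminescence / Benchmarks: cell-only wells, no compound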
bCat KO growth: beta-catenin-lacking colon tumor cell growth suppression; HCT116 beta-catenin knockout viability, CellTiter-Glo, 60 h; stronger effect = lower value; viability, % at 10 µM; 1.5% of 140,000 active;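 active = viability at or under a set limit, the compound median less 4 SD, cut at about 6% in these data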;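 also: 0% = Hyamine 1622 control at 20 µM and 100% = untreated cell control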
Starred values were filed as active, the others as inactive; / = not tested or not shown.

SMILES | H69AR inhibit | Calb biofilm kill | HCT116 PTEN-null | HUVEC prolif 384 | Lung fibro prol | bCat KO growth
CCOc1cc2c3c(c1)C1(C(=O)N3C(C)(C)C=C2C)C(C#N)=C(N)Oc2cc(O)ccc21 (stereo not given) | 33.3* | 3.4 | 40.8 | 45.8 | 82.5 | 49.4
COc1ccccc1NC(=O)c1cc2ccc(O)cc2o/c1=N\O | 35.5* | 5.2 | 94.9 | 80.7 | 95.8 | 103.7
COc1ccc(N2CCN(S(=O)(=O)c3ccc(OC)cc3)CC2)cc1 | 96.6 | 4.9 | 84.5 | 97.7 | 94.8 | 92.0
COc1ccccc1OC(C)C(=O)Nc1nc(-c2ccc(S(=O)(=O)N3CCOCC3)cc2)cs1 (stereo not given) | 82.3 | 2.9 | 83.5 | 99.0 | 97.2 | 87.9
CN1CCN(C(c2cccnc2)c2ccc3cccnc3c2O)CC1 (stereo not given) | 15.6* | 11.7 | 6.8 | 86.5 | 86.4 | 8.2
CCCCCCn1c(CN2CCCCC2C)nc2c1c(=O)n(C)c(=O)n2C (stereo not given) | / | -4.1 | 10.3 | 96.5 | 85.9 | 6.0*
COC(=O)c1cc(=O)n(Cc2cccs2)c(=NCc2cccs2)s1 | / | / | 85.7 | / | / | 91.6
Cc1ccccc1C(=O)N1CCN(c2ccccn2)CC1 | 95.8 | 7.9 | 95.8 | 107.7 | 108.2 | 91.2
COc1ccc(CNC(=O)COC(=O)c2cnccn2)cc1 | 96.4 | -0.1 | 100.7 | 101.8 | 103.1 | 101.4
O=C(N/N=C/c1ccc(-c2cccc(C(F)(F)F)c2)o1)c1ccccc1O | / | / | 3.1* | / | / | 10.1
COc1cc(C2Nc3ccc4ncccc4c3C3=C2C(=O)CCC3)ccc1O (stereo not given) | 28.5* | 5.2 | 27.1 | 64.2 | 69.7 | 24.8
CC1(C)Cc2c(cnn2-c2ccccc2)C(=O)/C1=N\NC(=O)c1ccccc1N | 47.0 | 2.6 | 103.7 | 81.2 | 99.3 | 89.6
Cc1c(CN(C)C)c2c(n1C)C(=O)c1ccc(Br)cc1-2 | 65.8 | 1.7 | 67.9 | 78.3 | 76.8 | 68.0
CCC(=O)/C=C1/Sc2ccc(OC)cc2N1CC | 74.8 | -1.9 | 77.7 | 86.7 | 94.5 | 67.0
Cc1cccc(Nc2nc(-c3ccccn3)cs2)n1 | 3.9* | / | 19.7 | 60.3 | 68.9 | 17.2
Nc1c(C(=O)NCc2ccco2)c2nc3ccccc3nc2n1CCc1ccc(F)cc1 | 4.0* | 4.8 | 26.1 | 34.0 | 82.6 | 28.4
N#Cc1c(-c2ccco2)cc(-c2ccccn2)nc1N | 35.1* | 8.5 | 87.7 | 85.7 | 88.3 | 88.0
COc1ccc(OC)c(S(=O)(=O)N2CCC(C(=O)N3CCc4ccccc4C3)CC2)c1 | 35.8* | 6.4 | 86.4 | 86.0 | 97.1 | 91.5
Cc1cc(C)cc(OC(=O)CS(=O)c2ccc(C(F)(F)F)cc2[N+](=O)[O-])c1 (stereo not given) | 15.1* | 1.9 | 82.4 | 64.4* | 83.6 | 98.2
CCCc1nc(SCC(=O)N2CCc3ccccc32)c2c(=O)n(C)c(=O)n(C)c2n1 | 56.8 | 2.4 | / | 96.7 | 74.1 | /
CC(C)Cn1c(SCC(=O)N2CCN(S(=O)(=O)c3ccccc3)CC2)nc2ccccc21 | 31.5* | 9.0 | 58.4 | 82.0 | 95.4 | 51.4
Cc1ccc(OCCn2c(NC(=O)c3ccco3)nc3ccccc32)cc1 | 26.4* | -1.5 | 67.9 | 54.8 | 56.5 | 63.8
O=c1c(Cl)cc(Cl)nn1-c1ccccc1 | / | / | 2.7* | / | / | 4.1*
CC(C)CC(=O)/C(=C\c1ccc(Cl)cc1Cl)n1cncn1 | / | / | 1.3* | / | / | 1.6*
Cc1ccc(N2C(=O)c3sc4nnc(C)c(=O)n4c3C2=O)cc1 | 105.3 | 0.4 | 94.6 | 91.7 | 99.7 | 107.2
SMILES | H69AR inhibit | Calb biofilm kill | HCT116 PTEN-null | HUVEC prolif 384 | Lung fibro prol | bCat KO growth
N#CC1=C(N)OC(c2ccccc2)=C(C#N)C1c1ccc2c(c1)OCO2 (stereo not given) | 97.5 | 5.4 | 87.7 | 94.7 | 93.7 | 93.5
Cc1ccc(-c2nc(N/N=C/c3cccc([N+](=O)[O-])c3)c3ccccc3n2)cc1 | / | / | 10.0 | / | / | 14.9
CCOc1cc(NC(=S)NC)c(OCC)cc1NC(=O)c1ccco1 | / | / | 97.0 | / | / | 93.5
CC(C)N1C(=O)/C(=C\c2nc3ccccc3c(=O)n2-c2ccccc2)c2ccccc21 | / | / | 3.1* | / | / | 6.7
CCOC(=O)c1[nH]c(C)c(C(=O)O)c1C | / | / | 104.7 | / | / | 107.9
CCOC(=O)c1c(NC(=O)c2ccoc2C)sc2c1CCC2 | 84.1 | 6.7 | 88.4 | 94.0 | 97.1 | 88.8
COc1ccc2[nH]c(=O)c(CN(Cc3ccco3)C(=O)c3ccccc3)cc2c1 | 58.6 | -0.7 | 83.8 | 109.2 | 99.9 | 79.0
O=C(Nc1ccc(-c2noc(COc3ccccc3Cl)n2)cc1)c1ccco1 | 29.3* | 10.1 | 93.3 | 35.0 | 98.9 | 83.7
O=C(C1COc2ccccc2O1)N1CCN(c2ccccc2)CC1 (stereo not given) | 100.6 | 11.5 | 94.2 | 105.6 | 96.4 | 99.2
CCCCCCNS(=O)(=O)c1ccc(NC(=O)C2CCCO2)cc1 (stereo not given) | / | / | 82.5 | / | / | 79.4
Cc1cc(N)n2ncc(-c3cccc(Br)c3)c2n1 | 26.4* | / | 80.0 | 46.3 | 65.9 | 70.7
CCCOP(=O)(OCCC)c1c([N+](=O)[O-])cc(C(F)(F)F)cc1[N+](=O)[O-] | 39.0* | 3.1 | 10.3 | 11.5* | 18.6* | 8.5
O=C(CN1CCN(Cc2ccccc2)CC1)N1CCCc2c1c(=O)oc1ccc(O)cc21 | 7.6* | -2.5 | 34.0 | 30.9 | 81.5 | 37.8
CC(=O)c1sc2nc(-c3cccs3)ccc2c1N | 77.3 | 5.2 | 87.0 | 58.2 | 94.7 | 88.7
O=S(=O)(Nc1ccc(-c2csc(-c3ccccc3)n2)cc1)c1ccc(F)cc1 | / | / | 84.8 | / | / | 85.2
COC(=O)C1=C(O)/C(=C\c2ccc(CNC(=O)C(=O)Nc3ccc(C)c(C)c3)o2)N=C1C | 39.9* | 5.4 | 95.6 | 19.0* | 89.2 | 84.5
Cc1ccsc1C1C=C(c2cccc(Br)c2)Nc2ncnn21 (stereo not given) | 51.3 | -5.9 | 54.6 | 75.0 | 100.3 | 58.6
CCOC(=O)SC1=N/C(=C\c2ccc(N(C)C)cc2)C(=O)S1 | 26.9* | 10.2 | 89.8 | 86.6 | 108.0 | 91.3
Cc1cccc(OCC(=O)O/N=C(\N)c2ccccn2)c1 | 99.9 | 4.3 | 94.6 | 104.3 | 94.4 | 94.0
CCCNC(=S)NCc1ccc(Cl)cc1 | / | / | 98.8 | / | / | 86.7
COc1ccc(OC)c(NC(=O)c2ccc3c(=O)n(CCc4ccccc4)c(=S)[nH]c3c2)c1 | / | / | 42.0 | / | / | 50.8
CCOc1cccc(C(=O)Nc2nc(-c3ccc(S(=O)(=O)N4CCOCC4)cc3)cs2)c1 | 31.9* | 1.5 | 76.3 | 80.9 | 83.0 | 81.8
OCCSc1c(F)c(SCCO)c(SCCO)c(F)c1SCCO | 89.4 | 5.1 | 93.7 | 106.8 | 101.8 | 101.8
CC(=O)NCC(=O)OC(C(=O)c1ccccc1)c1ccc(Cl)cc1 (stereo not given) | / | / | 100.4 | / | / | 96.4
